Measurements as given in ChEMBL document CHEMBL1157455, “Synthesis and anti-hepatitis B virus evaluation of novel ethyl 6-hydroxyquinoline-3-carboxylates in vitro” (Bioorg Med Chem, 2008).
The source made the active and inactive calls. No cut-off for these calls is given here.

Legend:
[1] = Cytotoxicity against human HepG2.2.15 cells after 9 days by MTT assay; assay type: cell-based, HepG2 2.2.15; conditions: read-out: TC50
Summary of the method: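 HepG2.2.15 cells were treated as in the antiviral assay (RPMI 1640, 2% FBS, daily renewal), with untreated controls on each plate. Viability after 9 days of treatment was read from neutral red uptake as absorbance at 510 nm relative to untreated cells. TC50 is the 50% cytotoxic concentration.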

Hepatitis B virus [2] = assay: Antiviral activity against HBV assessed as inhibition of viral e-antigen production by enzyme immunoassay; assay type: functional, organism-based
Summary of the method: (§1)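 Confluent HepG2.2.15 cells were treated with varied doses in RPMI 1640 plus 2% FBS, with fresh medium and drug each day for 8 days. Secreted HBeAg or HBsAg in the supernatant was measured by semiquantitative enzyme immunoassay, giving a 50% inhibitory concentration (IC50).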

[3] = Selectivity index, ratio of TC50 for human HepG2.2.15 cells to IC50 for HBV surface antigen production
Summary of the method: (§2)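 SI = TC50/IC50. TC50 is the 50% cytotoxic concentration in HepG2.2.15 cells by neutral red uptake after 9 days. IC50 comes from the 8-day HepG2.2.15 treatment in RPMI 1640 with 2% FBS, read by Southern blot for DNA or by enzyme immunoassay for secreted HBeAg or HBsAg.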

[4] = Selectivity index, ratio of TC50 for human HepG2.2.15 cells to IC50 for HBV e-antigen production; summary of the method: as §2
Hepatitis B virus [5] = assay: Antiviral activity against HBV assessed as inhibition of viral surface-antigen production by enzyme immunoassay; assay type: functional, organism-based; summary of the method: as §1
Hepatitis B virus [6] = assay: Antiviral activity against HBV assessed as inhibition of viral DNA replication by Southern blot; assay type: functional, organism-based
Summary of the method: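 Confluent HepG2.2.15 cultures were dosed across a range of concentrations in RPMI 1640 with 2% FBS. Medium and compound were renewed daily for 8 days. Intracellular HBV DNA was quantified by Southern blot hybridization and IC50 was taken as the 50% inhibitory concentration.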

[7] = Selectivity index, ratio of TC50 for human HepG2.2.15 cells to IC50 for HBV DNA replication; summary of the method: as §2
Hepatitis B virus [8] = assay: Antiviral activity against HBV assessed as inhibition of viral surface-antigen production at <60 uM by enzyme immunoassay; assay type: functional, organism-based

IC50 (Hepatitis B virus [2]) [µM] | IC50 (Hepatitis B virus [5]) [µM] | IC50 (Hepatitis B virus [6]) [µM] | SMILES | CC50 at 216 h [1] [µM] | Ratio [3] | Ratio [4] | Ratio [7] | Activity (Hepatitis B virus [8])
10.9 | 5.8 |  | CCOC(=O)c1cc2c(CN3CCOCC3)c(O)c(OC)cc2nc1CSc1ccc(F)c(F)c1 | 79.7 | 13.7 | 7.3 |  | 
9.3 | 8.5 | 10.2 | CCOC(=O)c1cc2c(CN3CCCC3)c(O)c(OC)cc2nc1CSc1ccc(F)cc1 | 47.3 | 5.6 | 5.1 | 4.6 | 
 |  | 45.2 | CCOC(=O)c1cc2c(CN3CCCCC3)c(O)c(OC)cc2nc1CSc1ccccc1 | 60.7 |  |  | 1.3 | inactive
 |  | 24.1 | CCOC(=O)c1cc2c(CN3CCCCC3)c(O)c(OC)cc2nc1CSc1ccc(F)c(F)c1 | 135 |  |  | 5.6 | 
 | 36.5 | 21.9 | CCOC(=O)c1cc2c(CN(C)C)c(O)c(OC)cc2nc1C[S+]([O-])c1ccc(F)cc1 (configuration not stated) | 90.4 | 2.5 |  | 4.1 | 
 | 33.1 |  | CCOC(=O)c1cc2c(Cn3ccnc3)c(O)c(OC)cc2nc1C[S+]([O-])c1cccc(OC)c1 (configuration not stated) | 194 | 5.9 |  |  | 
98.1 | 26.2 | 4.7 | CCOC(=O)c1cc2c(Cn3ccnc3)c(O)c(OC)cc2nc1C[S+]([O-])c1ccc(F)cc1 (configuration not stated) | 160 | 6.1 | 1.6 | 34.1 | 
 |  | 311 | Nc1ccn([C@@H]2CS[C@H](CO)O2)c(=O)n1 [LAMIVUDINE] | 2210 |  |  | 7.1 | 
16.2 |  | 30.6 | CCOC(=O)c1cc2c(Cn3ccnc3C)c(O)c(OC)cc2nc1CSc1ccc(F)cc1 | 78.5 |  | 4.8 | 2.6 | 
20.5 |  |  | CCOC(=O)c1cc2c(CN(C)C)c(O)c(OC)cc2nc1CSc1ccccc1OC | 58.5 |  | 2.9 |  | 
16.4 |  | 9.4 | CCOC(=O)c1cc2c(Cn3ccnc3)c(O)c(OC)cc2nc1CSc1ccc(F)c(F)c1 | 133 |  | 8.1 | 14.1 | 

More lines, now with the values behind:

SMILES | IC50 (Hepatitis B virus [2]) [µM] | IC50 (Hepatitis B virus [5]) [µM] | IC50 (Hepatitis B virus [6]) [µM] | CC50 at 216 h [1] [µM] | Ratio [3] | Ratio [4] | Ratio [7] | Activity (Hepatitis B virus [8])
CCOC(=O)c1cc2c(Cn3ccnc3)c(O)c(OC)cc2nc1CSc1ccc(OC)c(OC)c1 |  |  |  | 189 |  |  |  | 
CCOC(=O)c1cc2c(CN3CCCC3)c(O)c(OC)cc2nc1C[S+]([O-])c1ccc(F)cc1 (configuration not stated) | 21.1 | 25.1 | 10.7 | 166 | 6.6 | 7.9 | 15.5 | 
CCOC(=O)c1cc2c(CN3CCCC3)c(O)c(OC)cc2nc1C[S+]([O-])c1ccc(F)c(F)c1 (configuration not stated) |  |  | 5.3 | 16.5 |  |  | 3.1 | 
CCOC(=O)c1cc2c(Cn3ccnc3)c(O)c(OC)cc2nc1CSc1ccc(F)cc1 |  | 42.8 | 41.7 | 202 | 6 |  | 6.2 | 
CCOC(=O)c1cc2c(Cn3ccnc3)c(O)c(OC)cc2nc1CSc1cccc(OC)c1 | 65.1 |  |  | 186 |  | 2.9 |  | 
CCOC(=O)c1cc2c(CN3CCCC3)c(O)c(OC)cc2nc1C[S+]([O-])c1ccccn1 (configuration not stated) |  |  |  | 9.4 |  |  |  | 
CCOC(=O)c1cc2c(CN3CCN(C)CC3)c(O)c(OC)cc2nc1CSc1ccc(F)c(F)c1 |  | 11.2 |  | 55.3 | 4.9 |  |  | 
CCOC(=O)c1cc2c(CN(C)C)c(O)c(OC)cc2nc1CSc1ccc(F)cc1 |  | 17.4 | 32.8 | 120 | 6.9 |  | 3.7 | 
CCOC(=O)c1cc2c(Cn3ccnc3)c(O)c(OC)cc2nc1C[S+]([O-])c1ccc(F)c(F)c1 (configuration not stated) |  |  | 12.5 | 90.8 |  |  | 7.3 | 
CCOC(=O)c1cc2c(CN3CCCC3)c(O)c(OC)cc2nc1CSc1ccccn1 |  |  |  | 17.5 |  |  |  | 
